# Source: PubChem BioAssay
# STAT1 act = increases IFN-gamma driven STAT1 reporter signal; NIH 3T3 STAT1-luciferase reporter, luminescence; 100% = IFN-gamma alone, no compound; activation (% of control), % at 5.5 µM; 200,000 tested, 2.6% active; AID 932;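 active = activation above the screen-wide mean activation plus 3 SD, cut at about 130% in these data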
# NF-kB neuron act = raises NF-kB expression in human neuronal cells | NF-kB reporter expression; stronger effect = higher value | fold change at 12.5 µM | 190,000 tested, 1.6% active; in the data active = fold change above about 3.3
# FLuc stim CS = affects firefly luciferase, flagging false hits in luciferase stimulation screens. P08659. ATPlite luciferase biochemical, luminescence, 10 min; 0 = ATP-free wells, 1 = DMSO control. activation factor at 10 µM. 200,000 tested, under 10 active. AID 1027;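 active = luciferase activation factor, scaled between plate controls, of at least 2 with compound at 10 µM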
# Target sequence (P08659 whole entry, looked up): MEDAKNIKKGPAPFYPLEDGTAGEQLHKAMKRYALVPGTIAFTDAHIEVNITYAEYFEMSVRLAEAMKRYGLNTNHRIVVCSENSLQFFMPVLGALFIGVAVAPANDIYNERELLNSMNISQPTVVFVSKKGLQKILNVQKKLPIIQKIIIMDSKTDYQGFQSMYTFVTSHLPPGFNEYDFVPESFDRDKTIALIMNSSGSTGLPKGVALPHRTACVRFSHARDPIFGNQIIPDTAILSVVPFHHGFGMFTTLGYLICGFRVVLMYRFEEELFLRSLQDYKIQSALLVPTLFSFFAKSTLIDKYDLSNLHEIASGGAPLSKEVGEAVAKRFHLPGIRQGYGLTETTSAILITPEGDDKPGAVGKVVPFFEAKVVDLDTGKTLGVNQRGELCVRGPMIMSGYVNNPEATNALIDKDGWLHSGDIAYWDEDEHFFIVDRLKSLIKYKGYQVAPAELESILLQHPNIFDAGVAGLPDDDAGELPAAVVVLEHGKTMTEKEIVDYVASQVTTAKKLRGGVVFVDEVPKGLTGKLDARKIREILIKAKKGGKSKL
#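 Material: Luciferase/luciferin reagent mix; Doses: test compounds dosed from 2 mM stocks in 100% DMSO; Schedule: 10 min incubation after luciferase reagent addition, room temperature; Measured by: luminescence from luciferase reaction; Read-out: luminescence gain marking luciferase activators.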
# APP 5'UTR act = activates APP 5'UTR luciferase reporter; SH-SY5Y APP 5'UTR luciferase reporter, luminescence; zero percent = DMSO vehicle wells; activation, % at 2 µM; 190,000 tested, 1% active;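 active = activation above a set limit, based on mean plus 3 SD of controls, cut at about 140% in these data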
# FLuc inhib CS = counter-screen for luciferase assay inhibitors: firefly luciferase inhibition. 200,000 tested, 1.5% active. ATPLite firefly luciferase biochemical luminescence, 10 min. P08659. inhibition, % at 10 µM;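 active = inhibition above about 50% when tested at 10 µM, limit read from the data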
# STAT1 activ conf = STAT1 activation, confirmation assay; NIH 3T3 STAT1-luciferase reporter, IFN-gamma potentiation, luminescence; 100% = IFN-gamma EC80 alone, no compound; AID 1262; shares compounds with STAT1 act; activation (% of control), % at 5.7 µM; 1,200 tested, 97% active;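 active = activation above a set limit carried over from the earlier primary STAT1 screen, cut at about 140% in these data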
# NFkB act = activates NF-kappaB, counter-screen to STAT1 activators; shares compounds with STAT1 act; HEK293T NF-kB luciferase reporter, TNF-alpha stimulated, luminescence; 100% = TNF-alpha with vehicle only; activation (% of control), % at 5.7 µM; 1,200 tested, 43% active; AID 1306;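 active = activation above the mean of solvent-only control wells plus 3 SD, set per campaign, cut at about 130% in these data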;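 also: TNF-alpha given at a submaximal dose yielding about 80% of full reporter signal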
# STAT3 act STAT1c = activates human STAT3, counter-screen to STAT1 activators; U3A cells STAT3-luciferase reporter, IL-6, luminescence; cells lack STAT1; 100 = IL-6 alone, no compound effect; activation (% of control), % at 5.7 µM; 1,200 tested, 46% active; shares compounds with STAT1 act;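 active = activation above the solvent-only control well mean plus 3 SD, set per plate batch, cut at about 110% in these data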;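 also: higher means more STAT3 reporter activation so hits are non-selective activators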
# A number is an active result; . = inactive; / = no result given. Compounds with a hit are over-represented: about 4.3% of the library has one in this group of screens.
SMILES,STAT1 act,NF-kB neuron act,FLuc stim CS,APP 5'UTR act,FLuc inhib CS,STAT1 activ conf,NFkB act,STAT3 act STAT1c
COc1ccc(/C(N)=N/OC(=O)c2cccs2)cc1OC,159,.,.,.,.,140,.,.
CCCC(=O)OCC(=O)Nc1ccc(N=Nc2ccccc2)cc1,155.3,4.71,.,.,.,189.0,137.4,116.9
Cc1c(C(=O)N2CCc3ccccc3C2)sc2nc(-c3ccccc3)cn12,.,.,.,.,.,/,/,/
CNc1nc(N2CCc3ccccc32)ncc1F,167.2,5.08,.,.,.,194.3,138.6,114.4
Cc1ccc(C(=O)NNC(=S)NC(=O)c2ccco2)cc1,.,.,.,.,.,/,/,/
Cc1ccc(C=Nc2ccc(N(C)C)cc2)o1,164,.,.,153,76,149,.,113
COC(=O)CCC(=O)Nc1cccc(Br)c1,.,.,.,.,.,/,/,/
Cc1ccc2cc3cc(C(=O)N4CCCCC4C)oc3nc2c1 (stereo unspecified),166,3.5,.,197,55,216,136,.
CC(C)c1ccc(/C=N/NC(=O)c2cccc(Cl)c2)cc1,184,5.7,.,.,.,220,137,126
O=C(Nc1ccc(-c2nc3ncccc3o2)cc1)c1ccco1,160.5,.,.,.,.,173.3,.,.
CCCC(=O)Nc1ccc(-c2nc3cc(C)c(C)cc3o2)cc1,202.1,4.72,.,.,.,224.1,141.3,121.8
CC1C/C(=C/c2ccccn2)C(=O)/C(=C/c2ccccn2)C1 (stereo unspecified),235,.,.,.,.,.,.,.
O=C(/C=C/Nc1ccc(F)cc1)c1ccc(Br)cc1,172,/,.,.,.,218,.,.
COc1ccc2c(c1)Cc1sc(NC(=O)c3ccco3)nc1-2,189,3.9,.,186,.,199,147,.
OCCC1CN(Cc2ccc3nsnc3c2)CCN1CCc1ccccc1 (stereo unspecified),.,.,.,.,.,/,/,/
COc1ccccc1NC(=S)N/N=C/c1ccc(O)cc1,159,4,.,.,.,209,.,.
CCNc1nc(NCC)nc(-n2nc(C)cc2C)n1,.,.,.,.,.,/,/,/
O=C1CCC/C(=N/Nc2ccc(Cl)cc2)C1,.,.,.,.,.,/,/,/
CC(/C=N/NC(=O)Cc1cccs1)=C\c1ccccc1,.,.,.,.,.,/,/,/
CC(=O)c1cccc(Nc2nc(-c3ccccc3)cs2)c1,168.3,4.8,.,169.5,.,230.2,152.1,111.9
Cc1nc2ccccc2c(=O)n1/N=C/c1ccccn1,.,.,.,.,.,/,/,/
COc1ccccc1/C=C/C=N/NC(=O)CCn1nnc2ccccc21,.,.,.,.,.,/,/,/
C=CCN(CC=C)C(=S)Nc1ccc(OC)c(OC)c1,.,.,.,.,.,/,/,/
CCOC(=O)c1cnc2c(-c3ccccc3)cnn2c1C,154.3,7.26,.,155.0,75.4,198.1,134.7,.
O=C(NCC(=O)N1CC(O)CC1C(=O)N1CCCC1C(=O)OCc1ccccc1)OCc1ccccc1 (stereo unspecified),.,.,.,.,.,/,/,/
SMILES,STAT1 act,NF-kB neuron act,FLuc stim CS,APP 5'UTR act,FLuc inhib CS,STAT1 activ conf,NFkB act,STAT3 act STAT1c
O=C1/C(=C/c2ccccn2)COc2ccccc21,.,.,.,.,.,/,/,/
COC(=O)c1cn[nH]c1NC(=S)Nc1ccc(C)cc1Cl,170.0,.,.,169.1,54.4,306.6,.,.
O=c1c2ccccc2cnn1-c1ccc(Cl)cc1,166.2,5.07,.,.,.,192.2,.,127.7
Cc1ccccc1/C=N/NC(=O)c1sccc1C,163,5,.,.,.,205,134,.
CC(C)N(Cc1nc(-c2ccc(Cl)cc2)no1)Cc1nccn1C,.,.,.,.,.,/,/,/
CCCC(=O)Nc1ccc(-c2cnc(-c3ccc(NC(=O)CCC)cc3)nc2)cc1,.,.,.,.,.,/,/,/
O=C(CN1CCN(c2ccccn2)CC1)Nc1cccc(S(=O)(=O)N2CCCC2)c1,.,.,.,.,.,/,/,/
Cc1oc(-c2ccc3c(c2)OCCO3)cc1C(=O)NCC(=O)O,.,.,.,.,.,/,/,/
O=C1/C(=C/Nc2cccc([N+](=O)[O-])c2)CCc2ccccc21,169,4.5,.,140,.,212,134,.
CC1(C)CC(=O)c2sc(NC(=O)C(C)(C)C)nc2C1,.,.,.,.,.,/,/,/
CCC(C)C(NC(C)=O)C(=O)NC(=O)NC(c1ccccc1)c1ccccc1 (stereo unspecified),.,.,.,.,.,/,/,/
O=C(COc1cccc(NC(=O)c2cccc([N+](=O)[O-])c2)c1)c1ccc(Br)cc1,.,.,.,.,.,/,/,/
Cc1cccc(N2CCN(C(=O)c3cccc(N4C(=O)C5CC=CC(C)C5C4=O)c3)CC2)c1C (stereo unspecified),.,.,.,.,.,/,/,/
O=P(O)(CN1CCCCCC1)CN1CCCCCC1,153.0,.,.,.,.,.,.,.
CC(=O)c1sc(NC(=O)c2ccccc2F)nc1-c1ccccc1,153.6,.,.,141.3,.,170.6,.,.
COc1cccc(C(=O)Nc2cc(-c3cn4cccnc4n3)ccc2C)c1,.,.,.,.,.,/,/,/
O=C(CCc1nnc(CCc2ccccc2)o1)N1CCCC1c1nccs1 (stereo unspecified),.,.,.,.,.,/,/,/
C=CCn1c(C)cc(C(=O)COC(=O)c2ccc(N)c([N+](=O)[O-])c2)c1C,163.7,4.44,.,211.4,.,242.6,.,111.8
Cc1occc1C(=O)Nc1cccc2ccccc12,172.2,7.69,.,135.2,.,219.0,136.9,.
Cc1nc(N)sc1N=Nc1ccc(Br)cc1,158,7.2,.,.,.,214,162,123
CCC(=O)Nc1nc(C)c(-c2csc(Nc3ccccn3)n2)s1,157,.,.,.,.,161,.,.
COC(=O)c1ccc(N=NNc2cccc(Br)c2)cc1,152,3.3,.,.,.,224,134,129
O=C(Nc1ccc2c(c1)CCC2)c1ccc(F)cc1,174,8.5,.,197,70,233,.,.
O=C(CCSc1ccccc1)NC(=O)COC(=O)c1ccc(OC(F)F)cc1,.,.,.,.,.,/,/,/
Cc1cccc(Nc2nc3c(s2)CCCC3)c1,163.9,6.57,.,.,.,207.7,146.1,.
CC1CCc2nc(/C(C#N)=C/c3cccnc3)sc2C1 (stereo unspecified),220,.,.,168,.,286,146,113
C#CCOC(=O)C[N+](C)(C)CC#Cc1ccccc1,.,.,.,.,.,/,/,/
CC1(C(=O)OCC(=O)Nc2ccc3ccccc3c2)CC1(Cl)Cl (stereo unspecified),.,.,.,.,.,/,/,/
